Laboratory results taken from article PMC10470302 (iScience, 2023).

How the values were obtained:
[1] = system: Ser2/Thr4 phosphorylation on RNA polymerase II, HEK293 cells; experiment: Western blot of Pol II phosphorylation after flavopiridol; format: cell-based, human; conditions: time course (Figure S10A)
[2] = system: CHERP recruitment to the genome, HEK293 cells; experiment: ChIP-seq of CHERP; format: cell-based, human; conditions: 2μM flavopiridol, HA-CHERP in HEK293 cells, HA antibody ChIP-seq
CHERP (SCAF6) = CHERP (SCAF6) (UniProt Q8IWX8); experiment: GST-CTD pull-down, label-free LC-MS/MS; conditions: reference: GST-CTD, buffer with no kinase; sites S2
[3] = system: pSer2 Pol II and CHERP in HEK293 cells; experiment: Immunofluorescence colocalization of CHERP and pSer2 Pol II; format: cell-based, human; conditions: transfected HEK293 cells, confocal, no flavopiridol, N = 7
In short: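 HEK293 cells were transfected (Fugene, 1:3 plasmid:reagent) with HA-CHERP or HA-CHERPΔCID, fixed 15 min in 1% formaldehyde at room temperature, and permeabilized with 0.2% Triton X-100. They were blocked 30 min in 2% BSA, then given primary antibody and Alexa Fluor 488/568 secondary, 1 h each at room temperature. Pearson coefficients were computed with threshold, from 7 cells across at least two biological replicates.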

[4] = system: Pol II (RPB1, pSer2, pThr4), HEK293 cells; experiment: Co-immunoprecipitation with Pol II; format: cell-based, human; conditions: HEK293 extracts, western blot, at least three independent replicates
In short: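 Protein G beads were loaded overnight at 4°C with 3 µg antibody or control IgG. 250 µg protein was bound for 2 h, washed three times, eluted by boiling 5 min in 2× SDS buffer, then immunoblotted.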

CN1CC[C@H](c2c(O)cc(O)c3c(=O)cc(-c4ccccc4Cl)oc23)[C@H](O)C1 [flavopiridol]
Ser2/Thr4 phosphorylation on RNA polymerase II [1]: caused Ser2/Thr4 phosphorylation to be reduced
CHERP recruitment to the genome with flavopiridol [2]: great reduction of CHERP recruitment to the genome

yeast CTD (GST-yCTD 26x) CTD, 26 heptad repeats GST-CTD treated with DYRK1A
fold change (CHERP (SCAF6)): 2.9

B1: CHERP: calcium homeostasis endoplasmic reticulum protein; endogenous or HA-tagged full-length (protein)
chain: MEMPLPPDDQELRNVIDKLAQFVARNGPEFEKMTMEKQKDNPKFSFLFGGEFYSYYKCKLALEQQQLICKQQTPELEPAATMPPLPQPPLAPAAPIPPAQGAPSMDELIQQSQWNLQQQEQHLLALRQEQVTAAVAHAVEQQMQKLLEETQLDMNEFDNLLQPIIDTCTKDAISAGKNWMFSNAKSPPHCELMAGHLRNRITADGAHFELRLHLIYLINDVLHHCQRKQARELLAALQKVVVPIYCTSFLAVEEDKQQKIARLLQLWEKNGYFDDSIIQQLQSPALGLGQYQATLINEYSSVVQPVQLAFQQQIQTLKTQHEEFVTSLAQQQQQQQQQQQQLQMPQMEAEVKATPPPPAPPPAPAPAPAIPPTTQPDDSKPPIQMPGSSEYEAPGGVQDPAAAGPRGPGPHDQIPPNKPPWFDQPHPVAPWGQQQPPEQPPYPHHQGGPPHCPPWNNSHEGMWGEQRGDPGWNGQRDAPWNNQPDAAWNSQFEGPWNSQHEQPPWGGGQREPPFRMQRPPHFRGPFPPHQQHPQFNQPPHPHNFNRFPPRFMQDDFPPRHPFERPPYPHRFDYPQGDFPAEMGPPHHHPGHRMPHPGINEHPPWAGPQHPDFGPPPHGFNGQPPHMRRQGPPHINHDDPSLVPNVPYFDLPAGLMAPLVKLEDHEYKPLDPKDIRLPPPMPPSERLLAAVEAFYSPPSHDRPRNSEGWEQNGLYEFFRAKMRARRRKGQEKRNSGPSRSRSRSKSRGRSSSRSNSRSSKSSGSYSRSRSRSCSRSYSRSRSRSRSRSRSSRSRSRSQSRSRSKSYSPGRRRRSRSRSPTPPSSAGLGSNSAPPIPDSRLGEENKGHQMLVKMGWSGSGGLGAKEQGIQDPIKGGDVRDKWDQYKGVGVALDDPYENYRRNKSYSFIARMKARDECK
colocalization correlation value (Pearson), CHERP vs pSer2 Pol II [3]: 0.77
co-immunoprecipitation with Pol II or its phosphorylation forms [4]: interacted with total Pol II
